Test results as given in ChEMBL document CHEMBL1126570, “Synthesis and cytotoxicity of potential tumor-inhibitory analogues of trimelamol (2,4,6-tris[(hydroxymethyl)methylamino]-1,3,5-triazine) having electron-withdrawing groups in place of methyl” (J Med Chem, 1993).
pIC50: −log10 of the molar value. ≈ marks a conversion by molar mass, not a printed value.

Experiments:
L1210 = test: In vitro cytotoxicity against L1210 murine lymphocytic leukemia cell lines; assay type: functional, cell-based; conditions: Mus musculus
Summary of the method: (§1)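 MTT assay on suspension lines dispersed to single cells (L1210 RPMI/10% DHS; ADJ/PC6 DMEM/20% DHS plus hydrocortisone, insulin; H69 RPMI/10% FCS; Walker 256 DMEM/10% DHS), 1×10^3–8×10^3 cells/well. Continuous exposure 72–144 h, 37 °C; MTT 4–5 h, plates spun, formazan in DMSO, A540 vs untreated control. 3–6 replicate wells, each assay at least twice.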

[1] = In vitro cytotoxicity against walker rat carcinoma 256 cell lines; assay type: functional; summary of the method: as §1
[2] = test system: ADJ/PC6 plasmacytoma (Mus musculus); test: In vitro cytotoxicity against PC6 murine plasmacytoma cell lines
NCI-H69 = test: In vitro cytotoxicity against human small cell lung cancer H69 cell lines; assay type: functional, cell-based; summary of the method: as §1
[3] = Half-life was determined in water at 7.5 pH at 37 degree C; assay type: ADME; conditions: pH 7.5
Summary of the method: (§2)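 Compound added from 50 mM DMSO stock to 10 mL of medium in polypropylene tubes, final 100 μM; tubes held in water baths at 37 °C or ambient (20–24 °C). Remaining parent measured by HPLC on C8 column, UV 225 nm; t1/2 from semilog plot of peak area versus time. Run on at least two occasions, variation 2–22%.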

[4] = Half-life was determined in water at 2.0 pH at 37 degree C; assay type: ADME; conditions: pH 2; summary of the method: as §2
[5] = Aqueous solubility was determined; assay type: physicochemical
[6] = In vitro cytotoxicity against GCT cell lines; assay type: functional, cell-based; conditions: Homo sapiens
Summary of the method: (§3)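 MTT assay on GCT-27 and GCT-27/CisR (DMEM, 10% FCS, glutamine, hydrocortisone, insulin), trypsinized to single cells, 1×10^3–8×10^3 cells/well. Continuous drug exposure, 72–144 h at 37 °C, 8% CO2; MTT 4–5 h, formazan in DMSO, A540 (ref 690) as fraction of untreated control. 3–6 replicate wells per concentration, each assay at least twice.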

[7] = In vitro cytotoxicity against GCT / cisR cell lines; assay type: functional, cell-based; conditions: Homo sapiens; summary of the method: as §3
[8] = Half-life was determined in water at 7.5 pH at room temperature; assay type: ADME; conditions: pH 7.5; summary of the method: as §2
[9] = Half-life was determined in 5%dextrose at 4.0 pH at room temperature; assay type: ADME; conditions: 5% dextrose solution, pH 4; summary of the method: as §2
[10] = Half-life was determined in 0.9%sodium chloride at 5.2 pH at room temperature; assay type: ADME; conditions: 0.9% sodium chloride solution, pH 5.2; summary of the method: as §2
[11] = Half-life was determined in water at 5.0 pH at 37 degree C; assay type: ADME; conditions: pH 5; summary of the method: as §2
[12] = Half-life was determined in water at 5.0 pH at room temperature; assay type: ADME; conditions: pH 5; summary of the method: as §2

Compound	pIC50 (L1210)	pIC50 [1]	pIC50 [2]	pIC50 (NCI-H69)	half-life [3] [min]	half-life [4] [min]	solubility [5] [µg/mL]	pIC50 [6]	pIC50 [7]	half-life [8] [days]	half-life [9] [min]	half-life [10] [days]	half-life [11] [min]	half-life [12] [days]
CNc1nc(NCC(F)(F)F)nc(N(CO)CC(F)(F)F)n1	3.95	4.56	4.15	4.49										
C#CCN(CO)c1nc(N(CO)CC#C)nc(N(CO)CC#C)n1	4.32	4.85	4.45	4.88	450	40	30 (≈ 90.8 µM)	4.27	4.33					
OCN(CC(F)(F)F)c1nc(N(CO)CC(F)(F)F)nc(N(CO)CC(F)(F)F)n1	4.26	4.91	4.53	4.89	690	60	30 (≈ 64.9 µM)			3.54	3000	3.96		
OCN(CC(F)(F)F)c1nc(NCC(F)(F)F)nc(NCC(F)(F)F)n1	4.08	4.65	4.11	4.37										
N#CCN(CO)c1nc(N(CO)CC#N)nc(N(CO)CC#N)n1	4.49	5.12	4.71	4.93	275	350	1000 (≈ 3000 µM)			3.13	10800	5.62	960	4.25
OCOCN(CC(F)(F)F)c1nc(N(CO)CC(F)(F)F)nc(N(CO)CC(F)(F)F)n1			4.53	4.87				4.59	4.63					
CN(CO)c1nc(N(C)CO)nc(N(C)CO)n1 [TRIMELAMOL]	4.48	5.03	4.89	5.07	120		4500 (≈ 17400 µM)	4.61	4.51		350	0.191	200	0.569
